In ChEMBL document CHEMBL1121917, “Structure--activity relationships in a broad-spectrum anthelmintic series. Acid chloride phenylhydrazones. 1. Aryl substitutions and chloride variations” (1981):

What was measured:
Ovis aries [1] = assay: Percent reduction in Trichostrongylus eggs per gram, after treatment with 300 mg/kg dose of compound perorally in sheep; type: functional, Egg; settings: route oral
Canis familiaris [2] = organism: Canis familiaris; assay: percent reduction in Ancylostoma eggs per gram, after oral treatment of 50 mg/dog dose of compound in a single treatment; type: functional, Canis lupus familiaris, Egg
Ovis aries [3] = assay: Percent reduction in Trichostrongylus eggs per gram, after treatment with 100 mg/kg dose of compound perorally in sheep; type: functional, Egg; settings: route oral
How it was run: (§1)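 Naturally parasitized lambs, dosed orally either with a suspension by stomach tube or with finely ground compound in gelatin capsules by balling gun. Activity was scored by the clinical test method, meaning a significant fall in helminth egg counts after treatment.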

Ovis aries [4] = assay: Percent reduction in Haemonchus eggs per gram, after treatment with 300 mg/kg dose of compound perorally in sheep; type: functional, Egg; settings: route oral
How it was run: (§2)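 Naturally parasitized lambs were dosed orally at the stated mg/kg. Dosing was either as a suspension of finely ground compound by stomach tube, or as ground compound weighed into gelatin capsules and given by balling gun. Activity was scored by the clinical test method: the decrease in posttreatment helminth eggs per gram.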

Canis familiaris [5] = organism: Canis familiaris; assay: percent reduction in Ancylostoma eggs per gram, after oral treatment of 150 mg/dog dose of compound in a single treatment; type: functional, Canis lupus familiaris, Egg
Ovis aries [6] = assay: Percent reduction in Nematodirus eggs per gram, after treatment with 400 mg/kg dose of compound perorally in sheep; type: functional, Egg; settings: route oral; how it was run: as §2
Ovis aries [7] = assay: Percent reduction in Trichuris eggs per gram, after treatment with 100 mg/kg dose of compound perorally in sheep; type: functional, Egg; settings: route oral; how it was run: as §1
Ovis aries [8] = assay: Percent reduction in Trichostrongylus eggs per gram, after treatment with 400 mg/kg dose of compound perorally in sheep; type: functional, Egg; settings: route oral; how it was run: as §1
Ovis aries [9] = assay: Percent reduction in Haemonchus eggs per gram, after treatment with 400 mg/kg dose of compound perorally in sheep; type: functional, Egg; settings: route oral; how it was run: as §2
Ovis aries [10] = assay: Percent reduction in Oesophagostomum eggs per gram, after treatment with 400 mg/kg dose of compound perorally in sheep; type: functional, Egg; settings: route oral; how it was run: as §2
Ovis aries [11] = assay: Percent reduction in Nematodirus eggs per gram, after treatment with 300 mg/kg dose of compound perorally in sheep; type: functional, Egg; settings: route oral; how it was run: as §2
Ovis aries [12] = assay: Percent reduction in Ostertagia eggs per gram, after treatment with 300 mg/kg dose of compound perorally in sheep; type: functional, Egg; settings: route oral; how it was run: as §1
Ovis aries [13] = assay: Percent reduction in Strongyloides eggs per gram, after treatment with 300 mg/kg dose of compound perorally in sheep; type: functional, Egg; settings: route oral; how it was run: as §1
Ovis aries [14] = assay: Percent reduction in Haemonchus eggs per gram, after treatment with 100 mg/kg dose of compound perorally in sheep; type: functional, Egg; settings: route oral
How it was run: (§3)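 Naturally parasitized lambs received compound orally, either as the aqueous suspension by stomach tube or as finely ground powder in gelatin capsules by balling gun. Activity was judged by the clinical test method, as a significant decrease in posttreatment helminth egg counts.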

Mus musculus [15] = organism: Mus musculus; assay: Percent clearance of Nematospiroides dubius from mouse after oral treatment of 1.875 mg/mouse/day; type: functional
How it was run: (§4)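 Mice naturally carrying Syphacia obvelata were experimentally infected with Nematospiroides dubius and Hymenolepis nana, then grouped after a 2-week prepatency. Finely ground compound was suspended in aqueous 0.10% carboxymethylcellulose, 0.04% polysorbate 80 and 0.0042% polyparaben, and 0.1 mL was given orally by cannula once daily for 4 days to five mice. Necropsy followed 2 days later, scoring presence or absence of each parasite. Control clearance was subtracted from the treated clearance.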

Ovis aries [16] = assay: Percent reduction in Strongyloides eggs per gram, after treatment with 400 mg/kg dose of compound perorally in sheep; type: functional, Egg; settings: route oral; how it was run: as §1
Ovis aries [17] = assay: Percent reduction in Trichuris eggs per gram, after treatment with 300 mg/kg dose of compound perorally in sheep; type: functional, Egg; settings: route oral
Ovis aries [18] = assay: Percent reduction in Oesophagostomum eggs per gram, after treatment with 100 mg/kg dose of compound perorally in sheep; type: functional, Egg; settings: route oral; how it was run: as §2
Ovis aries [19] = assay: Percent reduction in Ostertagia eggs per gram, after treatment with 100 mg/kg dose of compound perorally in sheep; type: functional, Egg; settings: route oral; how it was run: as §2
Canis familiaris [20] = organism: Canis familiaris; assay: percent reduction in Ancylostoma eggs per gram, after oral treatment of 100 mg/dog dose of compound in a single treatment; type: functional, Canis lupus familiaris, Egg
How it was run: (§5)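 Dogs naturally infected with Toxascaris leonina were experimentally infected with mixed Ancylostoma caninum and Uncinaria stenocephala larvae. Finely ground compound was given orally in gelatin capsules. Three egg count determinations were made before and three after treatment in each experiment.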

Canis familiaris [21] = organism: Canis familiaris; assay: percent reduction in Uncinaria eggs per gram, after oral treatment of 150 mg/dog dose of compound in a single treatment; type: functional, Canis lupus familiaris, Egg
Ovis aries [22] = assay: Percent reduction in Strongyloides eggs per gram, after treatment with 100 mg/kg dose of compound perorally in sheep; type: functional, Egg; settings: route oral; how it was run: as §1
Ovis aries [23] = assay: Percent reduction in Ostertagia eggs per gram, after treatment with 400 mg/kg dose of compound perorally in sheep; type: functional, Egg; settings: route oral; how it was run: as §1
Ovis aries [24] = assay: Percent reduction in Moniezia eggs per gram, after treatment with 400 mg/kg dose of compound perorally in sheep; type: functional, Egg; settings: route oral; how it was run: as §2
Ovis aries [25] = assay: Percent reduction in Cooperia eggs per gram, after treatment with 400 mg/kg dose of compound perorally in sheep; type: functional, Egg; settings: route oral; how it was run: as §3
Mus musculus [26] = organism: Mus musculus; assay: Percent clearance of Syphacaia obvelata from mouse after oral treatment of 1.87 mg/mouse/day; type: functional; how it was run: as §4
Ovis aries [27] = assay: Percent reduction in Trichuris eggs per gram, after treatment with 400 mg/kg dose of compound perorally in sheep; type: functional, Egg; settings: route oral; how it was run: as §1
Canis familiaris [28] = organism: Canis familiaris; assay: percent reduction in Toxascaris eggs per gram, after oral treatment of 150 mg/dog dose of compound in a single treatment; type: functional, Canis lupus familiaris, Egg
Canis familiaris [29] = organism: Canis familiaris; assay: percent reduction in Uncinaria eggs per gram, after oral treatment of 100 mg/dog dose of compound in a single treatment; type: functional, Canis lupus familiaris, Egg
Ovis aries [30] = assay: Percent reduction in Nematodirus eggs per gram, after treatment with 100 mg/kg dose of compound perorally in sheep; type: functional, Egg; settings: route oral; how it was run: as §2
Canis familiaris [31] = organism: Canis familiaris; assay: percent reduction in Uncinaria eggs per gram, after oral treatment of 50 mg/dog dose of compound in a single treatment; type: functional, Canis lupus familiaris, Egg; how it was run: as §5
Canis familiaris [32] = organism: Canis familiaris; assay: percent reduction in Toxascaris eggs per gram, after oral treatment of 50 mg/dog dose of compound in a single treatment; type: functional, Canis lupus familiaris, Egg; how it was run: as §5

Q: With `CSc1ccc(/C(Cl)=N/Nc2ccccc2)cc1` as the compound, how does the Reduction (Ovis aries [1]) read?
A: 100%

Q: What about the Reduction (Canis familiaris [2]) of the same compound?
A: 91%

Q: What about the Reduction (Ovis aries [3]) of the same compound?
A: 98%

Q: And the Reduction (Ovis aries [4])?
A: 100%

Q: And the Reduction (Canis familiaris [5])?
A: 84%

Q: What about the Reduction (Ovis aries [6]) of the same compound?
A: 100%

Q: And the Reduction (Ovis aries [7])?
A: 25%

Q: And the Reduction (Ovis aries [8])?
A: 100%

Q: What about the Reduction (Ovis aries [9]) of the same compound?
A: 100%

Q: And the Reduction (Ovis aries [10])?
A: 100%

Q: And the Reduction (Ovis aries [11])?
A: 100%

Q: And the Reduction (Ovis aries [12])?
A: 100%

Q: And the Reduction (Ovis aries [13])?
A: 100%

Q: And the Reduction (Ovis aries [14])?
A: 98%

Q: What about the Parasite_Clearance (Mus musculus [15]) of the same compound?
A: 100%

Q: And the Reduction (Ovis aries [16])?
A: 100%

Q: And the Reduction (Ovis aries [17])?
A: 73%

Q: And the Reduction (Ovis aries [18])?
A: 100%

Q: And the Reduction (Ovis aries [19])?
A: 98%

Q: What about the Reduction (Canis familiaris [20]) of the same compound?
A: 94%

Q: What about the Reduction (Canis familiaris [21]) of the same compound?
A: 91%

Q: And the Reduction (Ovis aries [22])?
A: 100%

Q: And the Reduction (Ovis aries [23])?
A: 100%

Q: And the Reduction (Ovis aries [24])?
A: 100%

Q: What about the Reduction (Ovis aries [25]) of the same compound?
A: 100%

Q: What about the Parasite_Clearance (Mus musculus [26]) of the same compound?
A: 100%

Q: What about the Reduction (Ovis aries [27]) of the same compound?
A: 38%

Q: What about the Reduction (Canis familiaris [28]) of the same compound?
A: 100%

Q: And the Reduction (Canis familiaris [29])?
A: 99%

Q: What about the Reduction (Ovis aries [30]) of the same compound?
A: 100%

Q: What about the Reduction (Canis familiaris [31]) of the same compound?
A: 86%

Q: What about the Reduction (Canis familiaris [32]) of the same compound?
A: 69%
